The source made the active and inactive calls. No cut-off for these calls is given here.
Assays:
Melanocortin receptor 4 [1] = molecular target: T1, Melanocortin receptor 4 (Homo sapiens, UniProt P32245); experiment: Displacement of [125I]NDP-alphaMSH from human melanocortin 4 receptor expressed in CHOK1 cells; format: cell-based, CHO-K1
In short: (§1)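 Membranes from CHO-K1 cells stably expressing human MC1, MC3, MC4 or MC5 receptor, 1–10 µg protein/well, in 50 mM Tris-HCl pH 7.4 with 0.2% BSA, 5 mM MgCl2, 1 mM CaCl2, 0.1 mg/mL bacitracin. Incubated with increasing test compound and 0.1–0.3 nM [125I]NDP-α-MSH, 90–120 min at 37 °C depending on subtype. Filtration on PEI-presoaked GF/C filters, cold buffer washes, radioactivity counted; nonlinear regression; three independent measurements.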

[2] = molecular target: Melanocyte-stimulating hormone receptor (Homo sapiens, UniProt Q01726); experiment: Displacement of [125I]NDP-alphaMSH from human melanocortin 1 receptor expressed in CHOK1 cells; format: cell-based, CHO-K1; in short: as §1
Melanocortin receptor 3 = Melanocortin receptor 3 (Homo sapiens, UniProt P41968); experiment: Displacement of [125I]NDP-alphaMSH from human melanocortin 3 receptor expressed in CHOK1 cells; format: cell-based, CHO-K1; in short: as §1
Melanocortin receptor 5 = Melanocortin receptor 5 (Homo sapiens, UniProt P33032); experiment: Displacement of [125I]NDP-alphaMSH from human melanocortin 5 receptor expressed in CHOK1 cells; format: cell-based, CHO-K1; in short: as §1
Melanocortin receptor 4 [3] = molecular target: T1, Melanocortin receptor 4; experiment: Antagonist activity at human melanocortin 4 receptor expressed in CHOK1 cells assessed as inhibition of NDP-alpha-MSH-stimulated cAMP production; format: functional, cell-based; conditions: CHO-K1
In short: (§2)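 CHO-K1 cells stably expressing human MC4 receptor, suspended in RPMI 1640 with 0.5 mM IBMX and 0.2% protein cocktail, 7000 cells/well on anti-cAMP antibody-coated electrode plates. NDP-α-MSH concentration–response run with increasing test compound concentrations (agonist check at 10 µM alone), 40 min at 37 °C. Cells lysed, 2.5 nM ruthenium-labelled cAMP added, 90 min, then electrochemiluminescence read-out. Nonlinear regression; KB by Schild regression, logarithmic mean of three independent measurements.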

[4] = molecular target: Melanocortin receptor (M3 and M4) (Homo sapiens) (UniProt P32245+P41968); experiment: Selectivity for human MC4R over human MC3R; format: protein assay
Melanocortin receptor 4 [5] = molecular target: T1, Melanocortin receptor 4; experiment: Agonist activity at human melanocortin 4 receptor expressed in CHOK1 cells assessed as stimulation of cAMP production at 10 uM; format: functional, cell-based; conditions: CHO-K1; in short: as §2
[6] = Half life in Sprague-Dawley rat at 4.5 umol/kg, iv; format: ADME, organism-based; conditions: in vivo
In short: (§3)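 Fed male Sprague–Dawley rats, three per time point, given 4.5 µmol/kg intravenously via penile vein in 1 ml/kg 10% DMA/90% propanediol. Under deep isoflurane anaesthesia, blood taken from vena cava at 1, 15, 30, 60, 90 and 120 min, centrifuged 2000g, 15 min, 4 °C. Plasma and brain levels measured; brain/blood ratio from AUC.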

[7] = Ratio of drug level in brain to blood in Sprague-Dawley rat at 4.5 umol/kg, iv; format: ADME, tissue-based; conditions: read-out: Ratio AUC; in short: as §3

Sequence of Melanocortin receptor 5 (P33032 whole entry): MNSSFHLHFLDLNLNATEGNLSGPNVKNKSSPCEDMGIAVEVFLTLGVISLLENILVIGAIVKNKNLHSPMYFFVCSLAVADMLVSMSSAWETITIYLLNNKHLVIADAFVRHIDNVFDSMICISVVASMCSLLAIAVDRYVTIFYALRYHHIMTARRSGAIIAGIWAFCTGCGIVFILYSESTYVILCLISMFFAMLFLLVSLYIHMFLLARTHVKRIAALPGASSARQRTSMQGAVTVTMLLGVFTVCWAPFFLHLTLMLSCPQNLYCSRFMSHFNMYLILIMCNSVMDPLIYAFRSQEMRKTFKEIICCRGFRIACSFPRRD
T1 sequence (P32245 whole entry): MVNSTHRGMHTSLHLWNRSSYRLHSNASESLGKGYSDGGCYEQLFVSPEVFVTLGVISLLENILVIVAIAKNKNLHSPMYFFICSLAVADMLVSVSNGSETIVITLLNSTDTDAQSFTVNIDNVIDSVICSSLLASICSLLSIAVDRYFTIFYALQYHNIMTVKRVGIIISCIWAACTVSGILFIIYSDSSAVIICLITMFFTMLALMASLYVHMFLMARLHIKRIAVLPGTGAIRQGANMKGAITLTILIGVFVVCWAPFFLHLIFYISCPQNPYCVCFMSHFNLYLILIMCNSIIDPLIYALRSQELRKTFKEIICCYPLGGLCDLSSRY
Sequence of Melanocyte-stimulating hormone receptor (Q01726 whole entry): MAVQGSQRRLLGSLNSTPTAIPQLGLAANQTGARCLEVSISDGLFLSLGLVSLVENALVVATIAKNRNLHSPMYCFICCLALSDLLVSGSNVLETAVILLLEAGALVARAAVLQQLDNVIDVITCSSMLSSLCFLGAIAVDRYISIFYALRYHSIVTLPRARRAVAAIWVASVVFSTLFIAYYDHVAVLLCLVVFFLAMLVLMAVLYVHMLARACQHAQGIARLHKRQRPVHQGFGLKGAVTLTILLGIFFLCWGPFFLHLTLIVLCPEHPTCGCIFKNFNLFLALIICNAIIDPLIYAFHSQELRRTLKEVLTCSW
Sequence of Melanocortin receptor 3 (P41968 whole entry): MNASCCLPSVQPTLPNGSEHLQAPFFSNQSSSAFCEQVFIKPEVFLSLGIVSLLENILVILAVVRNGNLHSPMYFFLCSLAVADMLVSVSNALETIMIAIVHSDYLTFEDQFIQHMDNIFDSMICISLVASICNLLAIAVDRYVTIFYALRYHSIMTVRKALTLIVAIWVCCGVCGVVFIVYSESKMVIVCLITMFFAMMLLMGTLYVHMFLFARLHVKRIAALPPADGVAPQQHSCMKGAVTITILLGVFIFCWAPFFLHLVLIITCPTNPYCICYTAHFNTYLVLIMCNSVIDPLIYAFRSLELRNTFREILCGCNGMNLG

| SMILES | Ki (Melanocortin receptor 4 [1]; read-out: Ki) | further results |
| --- | --- | --- |
| COC(=O)c1ccc(-c2nc3ccc(C(=O)N(CCC(C)C)CCC(C)C)cc3n2CCCN2CCCCC2)cc1 | 45 nM |  |
| CC(=O)c1ccc(Nc2nc3ccc(C(=O)N(CCC(C)C)CCC(C)C)cc3n2CCCN)cc1 | 60 nM |  |
| CC(=O)c1ccc(Nc2nc3ccc(C(=O)N(CCC(C)C)CCC(C)C)cc3n2CCCO)cc1 | 2300 nM |  |
| COc1ccc(-c2nc3ccc(C(=O)N(CCC(C)C)CCC(C)C)cc3n2CCCN2CCCCC2)cc1 | 37 nM |  |
| CC(=O)c1ccc(Nc2nc3ccc(C(=O)N(CCC(C)C)CCC(C)C)cc3n2CCCN2CCN(C)CC2)cc1 | 45 nM |  |
| CCCCN(CCCC)C(=O)c1ccc2nc(Nc3cc(OC)c(OC)c(OC)c3)n(CCCN)c2c1 | 1000 nM |  |
| COc1cc(Nc2nc3ccc(C(=O)N(CCC(C)C)CCC(C)C)cc3n2CCCN)cc(OC)c1OC | 420 nM |  |
| CC(C)CCN(CCC(C)C)C(=O)c1ccc2nc(Nc3ccsc3)n(CCCN3CCCCC3)c2c1 | 33 nM |  |
| COc1cc(Nc2nc3ccc(C(=O)N(CC(C)C)CC(C)C)cc3n2CCCN)cc(OC)c1OC | 11000 nM | Ki (Melanocortin receptor 4 [1]; read-out: Log Ki (converted)): 11700 nM |
| CNCCCn1c(Nc2ccc(C(C)=O)cc2)nc2ccc(C(=O)N(CCC(C)C)CCC(C)C)cc21 | 51 nM |  |
| CC(=O)c1ccc(Nc2nc3ccc(C(=O)N(CCC(C)C)CCC(C)C)cc3n2CCCNC(=O)OC(C)(C)C)cc1 | > 10000 nM | Ki (Melanocortin receptor 4 [1]; read-out: Log Ki (converted)): 85100 nM |
| CC(=O)NCCNc1nc2ccc(C(=O)N(CCC(C)C)CCC(C)C)cc2n1CCCN1CCCCC1 | 31 nM |  |
| COc1ccc(C(=O)c2nc3ccc(C(=O)N(CCC(C)C)CCC(C)C)cc3n2CCCN2CCCCC2)cc1 | 0.96 nM | Ki [2]: 7500 nM; Ki (Melanocortin receptor 3): 540 nM; Ki (Melanocortin receptor 5): 1600 nM; Kb (Melanocortin receptor 4 [3]): 44 nM; Fold change [4]: 40; Activity (Melanocortin receptor 4 [5]): inactive |
| CC(=O)c1ccc(Nc2nc3ccc(C(=O)N(CCC(C)C)CCC(C)C)cc3n2CC(C)(C)CN(C)C)cc1 | 730 nM |  |
| COc1ccc(Cc2nc3ccc(C(=O)N(CCC(C)C)CCC(C)C)cc3n2CCCN2CCCCC2)cc1 | 28 nM |  |
| CC(=O)c1ccc(Nc2nc3ccc(C(=O)N(CCC(C)C)CCC(C)C)cc3n2CCCN2CCOCC2)cc1 | 33 nM |  |
| COCCNc1nc2ccc(C(=O)N(CCC(C)C)CCC(C)C)cc2n1CCCN1CCCCC1 | 78 nM |  |
| CC(=O)c1ccc(Nc2nc3ccc(C(=O)N(CCC(C)C)CCC(C)C)cc3n2CCCCN)cc1 | 130 nM |  |
| CCCCCN(CCCCC)C(=O)c1ccc2nc(Nc3cc(OC)c(OC)c(OC)c3)n(CCCN)c2c1 | 640 nM |  |
| CC(=O)c1ccc(Nc2nc3ccc(C(=O)N(CCC(C)C)CCC(C)C)cc3n2CCN)cc1 | 220 nM |  |
| CC(=O)c1ccc(-c2nc3ccc(C(=O)N(CCC(C)C)CCC(C)C)cc3n2CCCN2CCCCC2)cc1 | 20 nM |  |
| CC(=O)c1ccc(Nc2nc3ccc(C(=O)N(CCC(C)C)CCC(C)C)cc3n2C2CCN(C)CC2)cc1 | 50 nM |  |
| CC(=O)c1ccccc1Nc1nc2ccc(C(=O)N(CCC(C)C)CCC(C)C)cc2n1CCCN1CCCCC1 | 110 nM |  |
| CC(=O)c1ccc(Nc2nc3ccc(C(=O)N(CC(C)C)CC(C)C)cc3n2CCCN)cc1 | 770 nM |  |
| CCCN(CCC)C(=O)c1ccc2nc(Nc3cc(OC)c(OC)c(OC)c3)n(CCCN)c2c1 | 17000 nM | Ki (Melanocortin receptor 4 [1]; read-out: Log Ki (converted)): 17800 nM |

Further compounds by falling Ki (Melanocortin receptor 4 [1]; read-out: Ki), results first:

| Ki (Melanocortin receptor 4 [1]; read-out: Ki) | SMILES | further results |
| --- | --- | --- |
| 18 nM | CC(C)CCN(CCC(C)C)C(=O)c1ccc2nc(NCc3ccccc3)n(CCCN3CCCCC3)c2c1 |  |
| 14 nM | CC(C)CCN(CCC(C)C)C(=O)c1ccc2nc(Nc3cccc4[nH]ccc34)n(CCCN3CCCCC3)c2c1 |  |
| 12 nM | CC(=O)c1ccc(Nc2nc3ccc(C(=O)N(CCC(C)C)CCC(C)C)cc3n2CCCN(C)C)cc1 |  |
| 9.7 nM | CC(C)CCN(CCC(C)C)C(=O)c1ccc2nc(Nc3ccc(N4CCCCC4)cc3)n(CCCN3CCCCC3)c2c1 |  |
| 8.8 nM | CC(C)CCN(CCC(C)C)C(=O)c1ccc2nc(Nc3ccc(Cl)cc3)n(CCCN3CCCCC3)c2c1 |  |
| 8.3 nM | CC(C)CCN(CCC(C)C)C(=O)c1ccc2nc(Nc3ccc(F)cc3)n(CCCN3CCCCC3)c2c1 |  |
| 7.9 nM | CCN(CC)CCCn1c(Nc2ccc(C(C)=O)cc2)nc2ccc(C(=O)N(CCC(C)C)CCC(C)C)cc21 |  |
| 7.5 nM | CC(C)CCN(CCC(C)C)C(=O)c1ccc2nc(Nc3ccc(Br)cc3)n(CCCN3CCCCC3)c2c1 |  |
| 7.3 nM | CC(C)CCN(CCC(C)C)C(=O)c1ccc2nc(Nc3ccccc3)n(CCCN3CCCCC3)c2c1 |  |
| 7 nM | CC(C)CCN(CCC(C)C)C(=O)c1ccc2nc(-c3c[nH]c4ccccc34)n(CCCN3CCCCC3)c2c1 |  |
| 6.5 nM | CC(C)CCN(CCC(C)C)C(=O)c1ccc2nc(Nc3ccc(C(N)=O)cc3)n(CCCN3CCCCC3)c2c1 |  |
| 5.8 nM | CC(=O)c1ccc(CNc2nc3ccc(C(=O)N(CCC(C)C)CCC(C)C)cc3n2CCCN2CCCCC2)cc1 |  |
| 5.2 nM | CC(C)CCN(CCC(C)C)C(=O)c1ccc2nc(Nc3ccc(-c4ccccc4)cc3)n(CCCN3CCCCC3)c2c1 |  |
| 5 nM | COc1ccc(Nc2nc3ccc(C(=O)N(CCC(C)C)CCC(C)C)cc3n2CCCN2CCCCC2)cc1 |  |
| 4.9 nM | CC(=O)c1ccc(Nc2nc3ccc(C(=O)N(CCC(C)C)CCC(C)C)cc3n2CCCN2CCCC2)cc1 |  |
| 4.5 nM | CC(=O)c1cccc(Nc2nc3ccc(C(=O)N(CCC(C)C)CCC(C)C)cc3n2CCCN2CCCCC2)c1 |  |
| 4.2 nM | CC(C)CCN(CCC(C)C)C(=O)c1ccc2nc(Nc3cccnc3)n(CCCN3CCCCC3)c2c1 |  |
| 3.9 nM | CC(=O)c1ccc(Cc2nc3ccc(C(=O)N(CCC(C)C)CCC(C)C)cc3n2CCCN2CCCCC2)cc1 | Ki [2]: > 10000 nM; Ki (Melanocortin receptor 3): 4500 nM; Ki (Melanocortin receptor 5): 5900 nM; Kb (Melanocortin receptor 4 [3]): 14 nM; Activity (Melanocortin receptor 4 [5]): inactive |
| 3.7 nM | CC(=O)Nc1ccc(Nc2nc3ccc(C(=O)N(CCC(C)C)CCC(C)C)cc3n2CCCN2CCCCC2)cc1 |  |
| 3.3 nM | CNC(=O)c1ccc(Nc2nc3ccc(C(=O)N(CCC(C)C)CCC(C)C)cc3n2CCCN2CCCCC2)cc1 | Ki [2]: 9300 nM; Ki (Melanocortin receptor 3): 130 nM; Ki (Melanocortin receptor 5): 880 nM; Kb (Melanocortin receptor 4 [3]): 3.2 nM; Fold change [4]: 40; Activity (Melanocortin receptor 4 [5]): inactive |
| 3.2 nM | CC(C)CCN(CCC(C)C)C(=O)c1ccc2nc(-c3cn(C)c4ccccc34)n(CCCN3CCCCC3)c2c1 |  |
| 2.9 nM | CC(C)CCN(CCC(C)C)C(=O)c1ccc2nc(-c3cc4ccccc4s3)n(CCCN3CCCCC3)c2c1 |  |
| 2.7 nM | CCC(=O)c1ccc(Nc2nc3ccc(C(=O)N(CCC(C)C)CCC(C)C)cc3n2CCCN2CCCCC2)cc1 |  |
| 2.2 nM | CC(C)CCN(CCC(C)C)C(=O)c1ccc2nc(Nc3ccc([N+](=O)[O-])cc3)n(CCCN3CCCCC3)c2c1 |  |
| 2.1 nM | CC(C)CCN(CCC(C)C)C(=O)c1ccc2nc(Nc3ccc(Oc4ccccc4)cc3)n(CCCN3CCCCC3)c2c1 |  |
| 2 nM | CC(=O)c1ccc(Nc2nc3ccc(C(=O)N(CCC(C)C)CCC(C)C)cc3n2CCCN2CCCCC2)cc1 | Ki [2]: 5200 nM; Ki (Melanocortin receptor 3): 400 nM; Ki (Melanocortin receptor 5): 2200 nM; Kb (Melanocortin receptor 4 [3]): 77 nM; half-life [6]: 5 h; Kp [7]: 2.9; Activity (Melanocortin receptor 4 [5]): inactive |
| 1.7 nM | CC(C)CCN(CCC(C)C)C(=O)c1ccc2nc(Nc3ccc(C(=O)c4ccccc4)cc3)n(CCCN3CCCCC3)c2c1 |  |
| 0.9 nM | COC(=O)c1ccc(Nc2nc3ccc(C(=O)N(CCC(C)C)CCC(C)C)cc3n2CCCN2CCCCC2)cc1 |  |

From ChEMBL document CHEMBL1149565, “Identification of a novel series of benzimidazoles as potent and selective antagonists of the human melanocortin-4 receptor” (Bioorg Med Chem Lett, 2007)
